According to ChEMBL document CHEMBL1955770, “Inhibition of S/G2 phase CDK4 reduces mitotic fidelity” (J Biol Chem, 2006):

Tests used:
[1] = target: MAP kinase-interacting serine/threonine-protein kinase 2 (Homo sapiens) (UniProt Q9HBH9); experiment: Inhibition of MKNK2 at 1 uM
[2] = target: Calcium/calmodulin-dependent protein kinase type II subunit delta (Homo sapiens) (UniProt Q13557); experiment: Inhibition of CAMK2D at 1 uM
Outline: (§1)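 Competition binding screen across a kinase panel with compound at 1 μM. Read-out is % competition. Kinases not hit at this concentration were scored '<50'. No Kd was determined for hits.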

[3] = target: Mitogen-activated protein kinase kinase kinase 4 (Homo sapiens) (UniProt Q9Y6R4); experiment: Inhibition of MAP3K4 at 1 uM
Mitogen-activated protein kinase kinase kinase 4 (Homo sapiens), sequence (Q9Y6R4 whole entry): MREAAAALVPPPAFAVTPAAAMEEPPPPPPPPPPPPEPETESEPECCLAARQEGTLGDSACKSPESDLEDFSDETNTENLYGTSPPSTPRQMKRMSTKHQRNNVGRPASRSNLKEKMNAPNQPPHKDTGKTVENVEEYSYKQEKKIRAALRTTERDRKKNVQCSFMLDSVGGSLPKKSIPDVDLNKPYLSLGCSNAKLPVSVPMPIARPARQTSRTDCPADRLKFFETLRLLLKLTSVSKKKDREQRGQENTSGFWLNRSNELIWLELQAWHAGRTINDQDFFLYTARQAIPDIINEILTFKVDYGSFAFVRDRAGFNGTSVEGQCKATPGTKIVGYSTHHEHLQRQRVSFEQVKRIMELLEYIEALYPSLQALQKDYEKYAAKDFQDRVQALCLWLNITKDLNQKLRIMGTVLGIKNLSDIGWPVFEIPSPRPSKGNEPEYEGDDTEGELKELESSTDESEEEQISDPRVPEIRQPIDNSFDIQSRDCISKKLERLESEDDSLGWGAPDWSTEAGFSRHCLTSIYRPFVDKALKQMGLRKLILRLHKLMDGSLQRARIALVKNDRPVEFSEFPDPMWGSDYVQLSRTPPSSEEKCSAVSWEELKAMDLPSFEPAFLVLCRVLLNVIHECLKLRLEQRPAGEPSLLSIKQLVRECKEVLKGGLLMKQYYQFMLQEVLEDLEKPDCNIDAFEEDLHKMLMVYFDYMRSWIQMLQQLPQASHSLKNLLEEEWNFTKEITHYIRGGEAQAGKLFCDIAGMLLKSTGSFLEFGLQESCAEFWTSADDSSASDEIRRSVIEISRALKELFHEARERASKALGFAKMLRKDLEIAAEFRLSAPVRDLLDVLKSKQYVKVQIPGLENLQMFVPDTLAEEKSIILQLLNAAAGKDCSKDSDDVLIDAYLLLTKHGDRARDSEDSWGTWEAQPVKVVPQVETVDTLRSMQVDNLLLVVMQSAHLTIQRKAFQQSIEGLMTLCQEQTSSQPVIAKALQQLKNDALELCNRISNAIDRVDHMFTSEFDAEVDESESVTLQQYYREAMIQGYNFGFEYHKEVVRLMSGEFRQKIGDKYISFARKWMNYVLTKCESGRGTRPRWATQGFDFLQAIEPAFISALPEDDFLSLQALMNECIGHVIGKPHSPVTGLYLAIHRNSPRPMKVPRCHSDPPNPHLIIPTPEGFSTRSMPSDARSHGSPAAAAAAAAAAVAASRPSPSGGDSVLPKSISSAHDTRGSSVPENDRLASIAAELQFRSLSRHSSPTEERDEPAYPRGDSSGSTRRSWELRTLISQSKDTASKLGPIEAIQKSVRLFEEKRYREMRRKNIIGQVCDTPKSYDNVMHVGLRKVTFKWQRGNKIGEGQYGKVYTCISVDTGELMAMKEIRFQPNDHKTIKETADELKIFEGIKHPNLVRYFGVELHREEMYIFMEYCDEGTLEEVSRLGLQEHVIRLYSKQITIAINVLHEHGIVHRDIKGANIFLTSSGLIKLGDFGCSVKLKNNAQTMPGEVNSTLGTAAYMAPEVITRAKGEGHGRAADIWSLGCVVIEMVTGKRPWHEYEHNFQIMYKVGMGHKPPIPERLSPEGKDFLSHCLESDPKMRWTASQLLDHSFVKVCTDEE

[4] = target: Protein-tyrosine kinase 6 (Homo sapiens) (UniProt Q13882); experiment: Inhibition of PTK6 at 1 uM
[5] = target: Calcium/calmodulin-dependent protein kinase type II subunit beta (Homo sapiens) (UniProt Q13554); experiment: Inhibition of CAMK2B at 1 uM; outline: as §1
Calcium/calmodulin-dependent protein kinase type II subunit beta (Homo sapiens), sequence (Q13554 whole entry): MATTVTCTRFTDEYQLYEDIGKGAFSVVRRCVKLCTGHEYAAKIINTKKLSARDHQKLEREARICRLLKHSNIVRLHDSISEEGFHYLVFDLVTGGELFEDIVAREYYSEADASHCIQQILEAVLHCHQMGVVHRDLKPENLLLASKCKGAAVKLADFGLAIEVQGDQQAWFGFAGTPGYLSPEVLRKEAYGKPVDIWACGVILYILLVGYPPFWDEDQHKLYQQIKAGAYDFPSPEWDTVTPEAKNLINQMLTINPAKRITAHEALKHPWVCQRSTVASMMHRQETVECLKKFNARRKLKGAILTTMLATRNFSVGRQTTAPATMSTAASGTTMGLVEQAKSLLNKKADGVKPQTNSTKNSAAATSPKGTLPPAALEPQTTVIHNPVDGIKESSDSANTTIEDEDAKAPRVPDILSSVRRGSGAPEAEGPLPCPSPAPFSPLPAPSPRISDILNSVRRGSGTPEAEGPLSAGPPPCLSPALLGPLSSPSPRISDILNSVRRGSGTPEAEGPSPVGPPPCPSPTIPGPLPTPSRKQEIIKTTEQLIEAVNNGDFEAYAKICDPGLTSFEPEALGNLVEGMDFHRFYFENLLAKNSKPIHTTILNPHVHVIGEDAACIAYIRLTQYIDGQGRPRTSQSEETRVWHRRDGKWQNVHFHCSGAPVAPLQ

[6] = target: Fibroblast growth factor receptor 3 (Homo sapiens) (UniProt P22607); experiment: Inhibition of FGFR3 at 1 uM
[7] = target: Calcium/calmodulin-dependent protein kinase type 1G (Homo sapiens) (UniProt Q96NX5); experiment: Inhibition of CAMK1G at 1 uM; outline: as §1
[8] = target: 3-phosphoinositide-dependent protein kinase 1 (Homo sapiens) (UniProt O15530); experiment: Inhibition of PDPK1 at 1 uM
[9] = target: Ribosomal protein S6 kinase alpha-5 (Homo sapiens) (UniProt O75582); experiment: Inhibition of RPS6KA5 Kin.Dom.1 at 1 uM
[10] = target: Serine/threonine-protein kinase pim-2 (Homo sapiens) (UniProt Q9P1W9); experiment: Inhibition of PIM2 at 1 uM
[11] = target: High affinity nerve growth factor receptor (Homo sapiens) (UniProt P04629); experiment: Inhibition of TRKA at 1 uM
[12] = target: Tyrosine-protein kinase ABL1 (Homo sapiens) (UniProt P00519); experiment: Inhibition of ABL1 at 1 uM
[13] = target: Mitogen-activated protein kinase 14 (Homo sapiens) (UniProt Q16539); experiment: Inhibition of p38-alpha at 1 uM
[14] = target: Serine/threonine-protein kinase 17B (Homo sapiens) (UniProt O94768); experiment: Inhibition of STK17B at 1 uM
[15] = target: Platelet-derived growth factor receptor alpha (Homo sapiens) (UniProt P16234); experiment: Inhibition of PDGFRA at 1 uM
HCT-116 = experiment: Cell cycle arrest in Rb-competent human HCT116 cells assessed as reduction in S phase after 24 hrs using BrdUrd staining by FACS analysis; assay type: functional, cell-based; conditions: HCT-116, 24 h
Outline: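 Asynchronous HCT-116 cells treated 24 h with increasing inhibitor doses, then given a 30-min BrdUrd pulse before harvest. Percentage of BrdUrd-positive cells measured by FACS; IC50 taken as the dose reducing S phase to 50% of control.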

[16] = target: Ephrin type-A receptor 5 (Homo sapiens) (UniProt P54756); experiment: Inhibition of EPHA5 at 1 uM
[17] = target: Tyrosine-protein kinase Yes (Homo sapiens) (UniProt P07947); experiment: Inhibition of YES at 1 uM
[18] = target: AP2-associated protein kinase 1 (Homo sapiens) (UniProt Q2M2I8); experiment: Inhibition of AAK1 at 1 uM
[19] = target: Serine/threonine-protein kinase 36 (Homo sapiens) (UniProt Q9NRP7); experiment: Inhibition of STK36 at 1 uM
[20] = target: Tyrosine-protein kinase SYK (Homo sapiens) (UniProt P43405); experiment: Inhibition of SYK at 1 uM
[21] = target: Mitogen-activated protein kinase 10 (Homo sapiens) (UniProt P53779); experiment: Inhibition of JNK3 at 1 uM
[22] = target: Serine/threonine-protein kinase MARK2 (Homo sapiens) (UniProt Q7KZI7); experiment: Inhibition of MARK2 at 1 uM
[23] = target: Tyrosine-protein kinase HCK (Homo sapiens) (UniProt P08631); experiment: Inhibition of HCK at 1 uM
[24] = target: Focal adhesion kinase 1 (Homo sapiens) (UniProt Q05397); experiment: Inhibition of PTK2 at 1 uM
[25] = target: Casein kinase I isoform gamma-1 (Homo sapiens) (UniProt Q9HCP0); experiment: Inhibition of CSNK1G1 at 1 uM
Casein kinase I isoform gamma-1 (Homo sapiens), sequence (Q9HCP0 whole entry, looked up, canonical isoform): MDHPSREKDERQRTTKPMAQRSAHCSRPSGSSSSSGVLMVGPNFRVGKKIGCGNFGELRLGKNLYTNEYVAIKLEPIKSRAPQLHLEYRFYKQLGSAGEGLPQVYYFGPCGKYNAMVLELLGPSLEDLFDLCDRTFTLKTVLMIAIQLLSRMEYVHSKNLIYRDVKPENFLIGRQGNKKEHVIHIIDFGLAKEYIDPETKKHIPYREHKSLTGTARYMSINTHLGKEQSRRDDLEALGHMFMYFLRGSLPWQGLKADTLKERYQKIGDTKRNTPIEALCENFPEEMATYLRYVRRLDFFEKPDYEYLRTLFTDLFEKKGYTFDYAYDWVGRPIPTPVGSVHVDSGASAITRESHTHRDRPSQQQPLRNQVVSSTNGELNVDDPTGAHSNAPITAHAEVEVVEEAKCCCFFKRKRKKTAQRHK

[26] = target: Insulin-like growth factor 1 receptor (Homo sapiens, UniProt P08069); experiment: Inhibition of IGF1R at 1 uM
[27] = target: Phosphorylase b kinase gamma catalytic chain, liver/testis isoform (Homo sapiens) (UniProt P15735); experiment: Inhibition of PHKG2 at 1 uM
Phosphorylase b kinase gamma catalytic chain, liver/testis isoform (Homo sapiens), sequence (P15735 whole entry, canonical isoform): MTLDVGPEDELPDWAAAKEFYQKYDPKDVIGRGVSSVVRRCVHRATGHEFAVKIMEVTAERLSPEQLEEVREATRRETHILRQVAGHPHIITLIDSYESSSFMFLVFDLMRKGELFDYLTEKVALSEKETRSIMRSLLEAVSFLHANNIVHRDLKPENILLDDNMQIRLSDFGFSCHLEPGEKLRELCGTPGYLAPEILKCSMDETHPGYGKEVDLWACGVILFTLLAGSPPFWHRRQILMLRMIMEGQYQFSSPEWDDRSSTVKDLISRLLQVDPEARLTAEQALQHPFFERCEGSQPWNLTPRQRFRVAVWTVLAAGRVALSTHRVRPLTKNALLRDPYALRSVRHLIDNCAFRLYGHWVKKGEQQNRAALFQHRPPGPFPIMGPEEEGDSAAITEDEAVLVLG

[28] = target: Cyclin-G-associated kinase (Homo sapiens) (UniProt O14976); experiment: Inhibition of GAK at 1 uM
[29] = target: Tyrosine-protein kinase Lyn (Homo sapiens) (UniProt P07948); experiment: Inhibition of LYN at 1 uM
[30] = target: Tyrosine-protein kinase ITK/TSK (Homo sapiens) (UniProt Q08881); experiment: Inhibition of ITK at 1 uM
[31] = target: Ephrin type-A receptor 4 (Homo sapiens) (UniProt P54764); experiment: Inhibition of EPHA4 at 1 uM
[32] = target: Serine/threonine-protein kinase PAK 5 (Homo sapiens) (UniProt Q9P286); experiment: Inhibition of PAK7/PAK5 at 1 uM
[33] = target: 5'-AMP-activated protein kinase catalytic subunit alpha-1 (Homo sapiens) (UniProt Q13131); experiment: Inhibition of AMPK-alpha1 at 1 uM; outline: as §1
[34] = target: Tyrosine-protein kinase BTK (Homo sapiens) (UniProt Q06187); experiment: Inhibition of BTK at 1 uM; outline: as §1
Tyrosine-protein kinase BTK (Homo sapiens), sequence (Q06187 whole entry): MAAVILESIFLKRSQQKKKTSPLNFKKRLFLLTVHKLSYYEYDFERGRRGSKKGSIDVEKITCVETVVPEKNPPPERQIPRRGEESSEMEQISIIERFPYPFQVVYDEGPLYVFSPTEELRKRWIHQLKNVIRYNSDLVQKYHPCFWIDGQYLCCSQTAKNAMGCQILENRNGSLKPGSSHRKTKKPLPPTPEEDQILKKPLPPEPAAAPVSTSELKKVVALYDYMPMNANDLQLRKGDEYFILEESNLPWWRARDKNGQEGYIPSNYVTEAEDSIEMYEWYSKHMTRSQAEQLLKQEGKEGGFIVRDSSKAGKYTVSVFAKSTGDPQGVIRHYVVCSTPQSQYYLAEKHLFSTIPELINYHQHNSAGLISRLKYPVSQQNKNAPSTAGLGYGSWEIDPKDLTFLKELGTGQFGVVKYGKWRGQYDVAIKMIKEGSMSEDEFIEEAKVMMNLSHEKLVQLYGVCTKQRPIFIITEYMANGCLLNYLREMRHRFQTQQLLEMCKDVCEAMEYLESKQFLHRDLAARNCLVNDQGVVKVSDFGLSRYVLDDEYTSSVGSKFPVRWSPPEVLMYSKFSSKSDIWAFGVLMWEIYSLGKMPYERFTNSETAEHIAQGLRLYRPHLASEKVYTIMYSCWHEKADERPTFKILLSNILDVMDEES

[35] = target: Cyclin-dependent kinase 16 (Homo sapiens) (UniProt Q00536); experiment: Inhibition of PCTK1 at 1 uM
[36] = target: Aurora kinase A (Homo sapiens) (UniProt O14965); experiment: Inhibition of AURKA at 1 uM; outline: as §1
[37] = target: Phosphorylase b kinase gamma catalytic chain, skeletal muscle/heart isoform (Homo sapiens) (UniProt Q16816); experiment: Inhibition of PHKG1 at 1 uM
[38] = target: Dual specificity protein kinase CLK1 (Homo sapiens) (UniProt P49759); experiment: Inhibition of CLK1 at 1 uM
Dual specificity protein kinase CLK1 (Homo sapiens), sequence (P49759 whole entry, looked up): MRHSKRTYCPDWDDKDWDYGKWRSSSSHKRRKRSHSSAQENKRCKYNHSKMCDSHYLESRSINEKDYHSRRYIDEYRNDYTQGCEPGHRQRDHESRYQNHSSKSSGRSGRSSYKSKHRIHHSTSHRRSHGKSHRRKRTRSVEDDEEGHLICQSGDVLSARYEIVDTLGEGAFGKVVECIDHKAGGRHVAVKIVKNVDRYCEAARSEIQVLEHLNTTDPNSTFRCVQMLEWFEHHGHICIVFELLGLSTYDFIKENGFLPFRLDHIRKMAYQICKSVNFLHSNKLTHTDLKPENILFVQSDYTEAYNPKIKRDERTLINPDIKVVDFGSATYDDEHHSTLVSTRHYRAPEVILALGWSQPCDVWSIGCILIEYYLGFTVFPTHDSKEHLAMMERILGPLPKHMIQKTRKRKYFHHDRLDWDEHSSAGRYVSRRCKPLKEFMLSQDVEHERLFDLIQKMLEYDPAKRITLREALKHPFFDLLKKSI

[39] = target: Ephrin type-A receptor 2 (Homo sapiens) (UniProt P29317); experiment: Inhibition of EPHA2 at 1 uM
[40] = target: Ephrin type-A receptor 6 (Homo sapiens) (UniProt Q9UF33); experiment: Inhibition of EPHA6 at 1 uM
[41] = target: Vascular endothelial growth factor receptor 2 (Homo sapiens) (UniProt P35968); experiment: Inhibition of VEGFR2 at 1 uM
[42] = target: Mitogen-activated protein kinase 9 (Homo sapiens) (UniProt P45984); experiment: Inhibition of JNK2 at 1 uM
[43] = target: Serine/threonine-protein kinase Nek6 (Homo sapiens) (UniProt Q9HC98); experiment: Inhibition of NEK6 at 1 uM
Serine/threonine-protein kinase Nek6 (Homo sapiens), sequence (Q9HC98 whole entry): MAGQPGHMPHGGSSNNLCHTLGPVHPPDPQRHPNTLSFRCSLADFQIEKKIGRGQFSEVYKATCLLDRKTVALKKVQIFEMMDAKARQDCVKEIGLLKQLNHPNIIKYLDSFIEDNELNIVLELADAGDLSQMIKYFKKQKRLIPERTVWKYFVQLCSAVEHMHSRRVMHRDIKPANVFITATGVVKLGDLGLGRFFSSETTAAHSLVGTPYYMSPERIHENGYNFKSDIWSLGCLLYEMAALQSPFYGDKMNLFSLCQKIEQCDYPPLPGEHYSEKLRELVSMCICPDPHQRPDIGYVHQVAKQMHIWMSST

[44] = target: Dual specificity protein kinase CLK3 (Homo sapiens) (UniProt P49761); experiment: Inhibition of CLK3 at 1 uM
Dual specificity protein kinase CLK3 (Homo sapiens), sequence (P49761 whole entry, looked up): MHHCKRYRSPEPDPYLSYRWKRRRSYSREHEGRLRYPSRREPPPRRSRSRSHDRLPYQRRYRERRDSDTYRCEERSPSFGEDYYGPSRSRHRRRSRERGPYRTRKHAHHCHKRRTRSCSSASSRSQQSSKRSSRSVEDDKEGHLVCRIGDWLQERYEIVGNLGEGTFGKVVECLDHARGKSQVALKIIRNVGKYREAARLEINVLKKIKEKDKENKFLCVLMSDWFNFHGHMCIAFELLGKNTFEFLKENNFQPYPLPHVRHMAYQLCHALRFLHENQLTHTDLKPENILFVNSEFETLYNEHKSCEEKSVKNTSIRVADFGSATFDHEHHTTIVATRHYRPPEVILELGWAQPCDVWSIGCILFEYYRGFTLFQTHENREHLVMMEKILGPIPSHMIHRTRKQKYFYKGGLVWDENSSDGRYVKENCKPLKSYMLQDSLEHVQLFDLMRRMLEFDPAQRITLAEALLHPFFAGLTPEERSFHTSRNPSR

inhibition [1]: < 50%
inhibition [2]: < 50%
inhibition [3]: < 50%
inhibition [4]: < 50%
inhibition [5]: < 50%
inhibition [6]: < 50%
inhibition [7]: < 50%
inhibition [8]: < 50%
inhibition [9]: < 50%
inhibition [10]: < 50%
inhibition [11]: < 50%
inhibition [12]: < 50%
inhibition [13]: < 50%
inhibition [14]: < 50%
inhibition [15]: < 50%
IC50 (HCT-116): 3.9 µM
IC90 (HCT-116): 6.1 µM
inhibition [16]: < 50%
inhibition [17]: < 50%
inhibition [18]: 84%
inhibition [19]: 86%
inhibition [20]: < 50%
inhibition [21]: 66%
inhibition [22]: < 50%
inhibition [23]: < 50%
inhibition [24]: < 50%
inhibition [25]: 98%
inhibition [26]: < 50%
inhibition [27]: < 50%
inhibition [28]: 100%
inhibition [29]: < 50%
inhibition [30]: < 50%
inhibition [31]: < 50%
inhibition [32]: < 50%
inhibition [33]: < 50%
inhibition [34]: < 50%
inhibition [35]: 99%
inhibition [36]: < 50%
inhibition [37]: < 50%
inhibition [38]: 100%
inhibition [39]: < 50%
inhibition [40]: < 50%
inhibition [41]: < 50%
inhibition [42]: < 50%
inhibition [43]: < 50%
inhibition [44]: 89%
SMILES: CN1CCN(c2ccc(Nc3nc(N)c(C(=O)c4ccc5c(c4)OCCO5)s3)cc2)CC1
